In ChEMBL document CHEMBL5058577, “EUbOPEN Chemogenomics Library 2 (Multiplex)” (2022):

Test system: U2OS
Assay: Multiplex assay against U2OS
Format: toxicity, cell-based
Settings: human
How it was run: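 Phenotypes for tubulin, mitochondrial mass and membrane permeability are expressed as per cents of healthy-nucleus cells. Cells were stained live at seeding with Hoechst33342, BioTracker Green Microtubule Cytoskeleton Dye, MitoTracker Red and Annexin V Alexa Fluor 680, then imaged after compound addition on a CQ1 microscope at 37°C and 5% CO2. Machine-learning gating in CellPathfinder separated Hoechst high-intensity objects from normal cells, divided normal cells by nuclear state (healthy, pyknosed, fragmented) and divided pyknosed cells into mitotic or apoptotic.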

[1] = 12 h, 1 µM, compound concentration 1 uM, replicate 1
[2] = 12 h, 1 µM, compound concentration 1 uM, replicate 2
[3] = 12 h, 10 µM, compound concentration 10 uM, replicate 1
[4] = 12 h, 10 µM, compound concentration 10 uM, replicate 2
[5] = 24 h, 1 µM, compound concentration 1 uM, replicate 1
[6] = 24 h, 1 µM, compound concentration 1 uM, replicate 2
[7] = 24 h, 10 µM, compound concentration 10 uM, replicate 1
[8] = 24 h, 10 µM, compound concentration 10 uM, replicate 2
[9] = 48 h, 1 µM, compound concentration 1 uM, replicate 1
[10] = 48 h, 1 µM, compound concentration 1 uM, replicate 2
[11] = 48 h, 10 µM, compound concentration 10 uM, replicate 1
[12] = 48 h, 10 µM, compound concentration 10 uM, replicate 2

SMILES: Cc1ccc(-c2ccc(F)cc2COc2ccc(CCC(=O)O)cc2)cc1
- Population Apoptotic (%) [1]: 75%
- Population Fragmented Nuclei (%) [1]: 22%
- Population Healthy Nuclei (%) [1]: 71%
- Population Mitotic Cells (%) [1]: 25%
- Population Normal (%) [1]: 97%
- Population Pyknosed Nuclei (%) [1]: 5%
- Total Cell Count [1]: 277
- Population Apoptotic (%) [2]: 100%
- Population Fragmented Nuclei (%) [2]: 17%
- Population Healthy Nuclei (%) [2]: 74%
- Population Mitotic Cells (%) [2]: 0%
- Population Pyknosed Nuclei (%) [2]: 8%
- Total Cell Count [2]: 135
- Population Apoptotic (%) [3]: 75%
- Population Fragmented Nuclei (%) [3]: 31%
- Population Healthy Nuclei (%) [3]: 61%
- Population Mitotic Cells (%) [3]: 25%
- Population Normal (%) [3]: 98%
- Population Pyknosed Nuclei (%) [3]: 6%
- Total Cell Count [3]: 238
- Population Apoptotic (%) [4]: 83%
- Population Fragmented Nuclei (%) [4]: 14%
- Population Healthy Nuclei (%) [4]: 75%
- Population Mitotic Cells (%) [4]: 16%
- Population Normal (%) [4]: 97%
- Population Pyknosed Nuclei (%) [4]: 10%
- Total Cell Count [4]: 123
- Population Apoptotic (%) [5]: 90%
- Population Fragmented Nuclei (%) [5]: 21%
- Population Healthy Nuclei (%) [5]: 69%
- Population Mitotic Cells (%) [5]: 10%
- Population Normal (%) [5]: 97%
- Population Pyknosed Nuclei (%) [5]: 9%
- Total Cell Count [5]: 340
- Population Apoptotic (%) [6]: 100%
- Population Fragmented Nuclei (%) [6]: 20%
- Population Healthy Nuclei (%) [6]: 70%
- Population Mitotic Cells (%) [6]: 0%
- Population Normal (%) [6]: 98%
- Population Pyknosed Nuclei (%) [6]: 8%
- Total Cell Count [6]: 175
- Population Apoptotic (%) [7]: 94%
- Population Fragmented Nuclei (%) [7]: 26%
- Population Healthy Nuclei (%) [7]: 67%
- Population Mitotic Cells (%) [7]: 5%
- Population Normal (%) [7]: 98%
- Population Pyknosed Nuclei (%) [7]: 5%
- Total Cell Count [7]: 295
- Population Apoptotic (%) [8]: 93%
- Population Fragmented Nuclei (%) [8]: 22%
- Population Mitotic Cells (%) [8]: 6%
- Population Normal (%) [8]: 97%
- Population Pyknosed Nuclei (%) [8]: 9%
- Total Cell Count [8]: 160
- Population Apoptotic (%) [9]: 89%
- Population Fragmented Nuclei (%) [9]: 17%
- Population Healthy Nuclei (%) [9]: 74%
- Population Mitotic Cells (%) [9]: 10%
- Population Normal (%) [9]: 97%
- Population Pyknosed Nuclei (%) [9]: 8%
- Total Cell Count [9]: 487
- Population Apoptotic (%) [10]: 95%
- Population Fragmented Nuclei (%) [10]: 15%
- Population Healthy Nuclei (%) [10]: 75%
- Population Mitotic Cells (%) [10]: 5%
- Total Cell Count [10]: 242
- Population Apoptotic (%) [11]: 87%
- Population Fragmented Nuclei (%) [11]: 21%
- Population Healthy Nuclei (%) [11]: 70%
- Population Mitotic Cells (%) [11]: 12%
- Population Normal (%) [11]: 97%
- Population Pyknosed Nuclei (%) [11]: 7%
- Total Cell Count [11]: 421
- Population Apoptotic (%) [12]: 88%
- Population Fragmented Nuclei (%) [12]: 16%
- Population Healthy Nuclei (%) [12]: 72%
- Population Mitotic Cells (%) [12]: 11%
- Population Normal (%) [12]: 98%
- Total Cell Count [12]: 236
